Results reported in ChEMBL document CHEMBL1159066 (J Med Chem, 2010).
pEC50, pIC50: −log10 of the molar value. The source made the active and inactive calls. No cut-off for these calls is given here.

Assays:
Caenorhabditis elegans [1] = experiment: Effect on nuclear integrity in transgenic Caenorhabditis elegans coexpressing nuclear GFP and normal PABPN1-A10; type: functional, organism-based
Outline: (§1)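 Synchronized L1 worms were kept in OP-50.1 liquid culture with the drug. Nuclear GFP signals were counted at young adulthood under a ×10 fluorescence microscope. Percent rescue = ((test − control)/control) × 100, where a negative value means enhanced toxicity. At least 100 worms were scored per dose, in three independent assays. Comparison was by two-tailed Student's t-test.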

Caenorhabditis elegans [2] = experiment: Protection against mutant PABPN1-induced toxicity in transgenic Caenorhabditis elegans coexpressing nuclear GFP and PABPN1-A13 assessed as inhibition of nuclear collapse; type: functional, organism-based
Outline: (§2)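 Synchronized L1 transgenic worms incubated with drug in OP-50.1 liquid culture; nuclear GFP signals counted at young adulthood under 10x fluorescence microscopy. Percent rescue = ((test − control)/control) × 100, negative values indicating enhanced toxicity. At least 100 worms scored per dose, three independent assays; two-tailed Student's t-test unless stated otherwise.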

Caenorhabditis elegans [3] = experiment: Protection against mutant PABPN1-induced toxicity in transgenic Caenorhabditis elegans coexpressing nuclear GFP and PABPN1-A13 assessed as inhibition of deffective worm motility at 33.3 uM; type: functional, organism-based
Outline: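 Drug-treated transgenic worms as day 3-5 adults placed on thin OP-50.1 lawn on NGM plates; body bends (complete sinusoids) counted immediately over 20 s. 60-100 worms per dose, three independent assays; mean ± SEM compared with untreated animals.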

Caenorhabditis elegans [4] = experiment: Reduction of PABPN1 expression in transgenic Caenorhabditis elegans coexpressing nuclear GFP and PABPN1-A13 by Q-RT-PCR; type: functional, organism-based
Caenorhabditis elegans [5] = experiment: Protection against mutant PABPN1-induced toxicity in transgenic Caenorhabditis elegans coexpressing nuclear GFP and PABPN1-A13 assessed as inhibition of deffective worm motility; type: functional, organism-based
Outline: (§3)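 Worms were drug-treated from the synchronized L1 stage in OP-50.1 liquid culture. Day 3–5 adults were placed on a thin OP-50.1 lawn on NGM plates. Body bends (complete sinusoids) were counted immediately over 20 s. 60–100 worms were scored per dose, in three independent assays. Results are mean ± SEM versus untreated animals, checked by one-way ANOVA.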

[6] = target: T1, NAD-dependent protein deacetylase sirtuin-1 (Homo sapiens, UniProt Q96EB6); experiment: Inhibition of human recombinant SIRT1 by Flour de Lys assay
T1 sequence (Q96EB6 whole entry): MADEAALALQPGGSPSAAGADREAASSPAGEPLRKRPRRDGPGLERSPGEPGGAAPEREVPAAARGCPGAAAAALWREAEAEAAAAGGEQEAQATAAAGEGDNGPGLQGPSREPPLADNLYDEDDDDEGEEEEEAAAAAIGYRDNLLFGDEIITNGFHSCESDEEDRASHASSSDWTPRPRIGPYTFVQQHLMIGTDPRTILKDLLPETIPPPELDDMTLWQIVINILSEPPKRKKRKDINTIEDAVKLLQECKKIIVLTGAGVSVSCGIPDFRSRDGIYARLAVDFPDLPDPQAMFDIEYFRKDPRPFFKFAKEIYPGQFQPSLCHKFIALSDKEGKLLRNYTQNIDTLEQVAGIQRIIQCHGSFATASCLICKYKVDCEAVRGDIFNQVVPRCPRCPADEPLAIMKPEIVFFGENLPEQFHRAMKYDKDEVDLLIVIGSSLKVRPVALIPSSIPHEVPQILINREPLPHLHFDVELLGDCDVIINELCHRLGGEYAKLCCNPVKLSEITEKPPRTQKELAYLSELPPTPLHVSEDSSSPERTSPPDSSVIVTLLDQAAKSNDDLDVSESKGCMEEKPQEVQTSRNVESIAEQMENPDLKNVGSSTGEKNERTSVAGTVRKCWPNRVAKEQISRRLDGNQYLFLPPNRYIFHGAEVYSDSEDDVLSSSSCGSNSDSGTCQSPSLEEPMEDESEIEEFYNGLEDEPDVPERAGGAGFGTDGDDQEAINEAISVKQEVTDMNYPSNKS

Caenorhabditis elegans [7] = experiment: Effect on nuclear integrity in transgenic Caenorhabditis elegans coexpressing nuclear GFP and normal PABPN1-A10 assessed as nuclear GFP fluorescence level relative to untreated control; type: functional; outline: as §2
Caenorhabditis elegans [8] = experiment: Protection against mutant PABPN1-induced toxicity in transgenic Caenorhabditis elegans coexpressing nuclear GFP and PABPN1-A13 assessed as nuclear GFP fluorescence level relative to untreated control; type: functional; outline: as §2
[9] = target: T2, NAD-dependent protein deacetylase sirtuin-2 (Homo sapiens, UniProt Q8IXJ6); experiment: Inhibition of human recombinant SIRT2 by Flour de Lys assay
T2 sequence (Q8IXJ6 whole entry): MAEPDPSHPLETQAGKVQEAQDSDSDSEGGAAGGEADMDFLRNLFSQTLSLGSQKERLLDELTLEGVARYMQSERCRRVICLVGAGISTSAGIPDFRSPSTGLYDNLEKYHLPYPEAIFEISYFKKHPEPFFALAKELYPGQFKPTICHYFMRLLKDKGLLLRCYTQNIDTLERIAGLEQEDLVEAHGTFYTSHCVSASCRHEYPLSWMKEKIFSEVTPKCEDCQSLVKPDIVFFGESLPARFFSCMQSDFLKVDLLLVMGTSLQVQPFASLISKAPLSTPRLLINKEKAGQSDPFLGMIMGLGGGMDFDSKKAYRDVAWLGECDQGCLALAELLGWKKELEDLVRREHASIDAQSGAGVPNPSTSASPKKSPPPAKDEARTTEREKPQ

Caenorhabditis elegans [10] = experiment: Protection against mutant PABPN1-induced toxicity in transgenic Caenorhabditis elegans coexpressing nuclear GFP and PABPN1-A13 assessed as inhibition of nuclear collapse at 11.1 uM; type: functional, organism-based; outline: as §1
Caenorhabditis elegans [11] = experiment: Protection against mutant PABPN1-induced toxicity in transgenic Caenorhabditis elegans coexpressing nuclear GFP and PABPN1-A13 assessed as inhibition of deffective worm motility at 11.1 uM; type: functional, organism-based; outline: as §3
Caenorhabditis elegans [12] = experiment: Protection against mutant PABPN1-induced toxicity in transgenic Caenorhabditis elegans coexpressing nuclear GFP and PABPN1-A13 assessed as inhibition of nuclear collapse at 3.7 uM; type: functional, organism-based; outline: as §1
Caenorhabditis elegans [13] = experiment: Protection against mutant PABPN1-induced toxicity in transgenic Caenorhabditis elegans coexpressing nuclear GFP and PABPN1-A13 assessed as inhibition of deffective worm motility at 3.7 uM; type: functional, organism-based; outline: as §3

Row | Structure (SMILES) | Activity (Caenorhabditis elegans [1]) | Activity (Caenorhabditis elegans [2]) | pIC50 [6] | pIC50 [9] | other results
1 | CC(NC(=O)c1ccccc1/N=C/c1c(O)ccc2ccccc12)c1ccccc1 (stereo unspecified) | inactive | Active |  |  | 
2 | NC(=O)[C@H]1CCCc2c1[nH]c1ccc(Cl)cc21 |  | Active |  |  | Activity (Caenorhabditis elegans [3]): Active
3 | O=C1CCc2c(ccc3ccccc23)O1 | inactive | Active |  |  | Activity (Caenorhabditis elegans [4]): inactive; Activity (Caenorhabditis elegans [5]): Active
4 | N#C/C(=C\c1ccc(-c2cc(Cl)ccc2Cl)o1)C(=O)Nc1cccc2ncccc12 |  | Dose-dependent effect | < 4.30 |  | Activity (Caenorhabditis elegans [7]): 10%; Activity (Caenorhabditis elegans [8]): 20%
5 | CC(C(=O)Nc1cccc(/N=C/c2c(O)ccc3ccccc23)c1)c1ccccc1 (stereo unspecified) | inactive | Active |  |  | 
6 | CC(CSc1cccc(/N=C/c2c(O)ccc3ccccc23)c1)c1ccccc1 (stereo unspecified) |  | inactive | 4.39 | 4.72 | 
7 | O=c1nc2oc3ccc4ccccc4c3cc-2c(=O)n1-c1ccccc1 | inactive |  |  |  | Activity (Caenorhabditis elegans [10]): Active; Activity (Caenorhabditis elegans [11]): Active
8 | CC(NS(=O)(=O)c1ccc(/N=C/c2c(O)ccc3ccccc23)cc1)c1ccccc1 (stereo unspecified) | inactive |  | 4.36 | 4.65 | pEC50 (Caenorhabditis elegans [5]): > 6.00; Activity (Caenorhabditis elegans [8]): 10%
9 | CC(NC(=O)c1cccc(/N=C/c2c(O)ccc3ccccc23)c1)c1ccccc1 (stereo unspecified) |  |  |  | 4.46 | 
10 | CC(NC(=O)c1ccc(/N=C/c2c(O)ccc3ccccc23)cc1)c1ccccc1 (stereo unspecified) | inactive | Active | 4.32 | 4.52 | 
11 | O=C1Oc2ccc3ccccc3c2CC1C(=O)c1ccccc1Cl (stereo unspecified) | inactive | Active | 4.05 | 5.03 | Activity (Caenorhabditis elegans [4]): inactive; Activity (Caenorhabditis elegans [5]): Active
12 | O=c1nc2oc3ccccc3cc-2c(=O)[nH]1 | inactive |  | 5.28 | 3.61 | Activity (Caenorhabditis elegans [12]): Active; Activity (Caenorhabditis elegans [13]): Active
